Consider 17 molecules from ChEMBL document CHEMBL3091285, “Cytotoxic compounds from invasive giant salvinia (Salvinia molesta) against human tumor cells” (Bioorg Med Chem Lett, 2013).

Series [1] is described as follows: Cytotoxicity against human MRC5 cells assessed as growth inhibition by WST-8 assay. The series is classed as cell-based. For orientation: Tetrazolium assays rely on reduction of a dye to a coloured formazan, in cell work by metabolically active cells.
Series [2] is described as follows: Cytotoxicity against human BxPC3 cells assessed as growth inhibition by WST-8 assay. The series is classed as functional. The following applies: BXPC-3.
Series [3] is described as follows: Cytotoxicity against human PANC1 cells assessed as growth inhibition by WST-8 assay. The series is classed as functional. The following applies: PANC-1.
The next series relates to HL-60. Kind of series: Cytotoxicity against human HL60 cells assessed as growth inhibition by WST-8 assay. The series is classed as functional.
The next series concerns PC-3. Briefly: Cytotoxicity against human PC3 cells assessed as growth inhibition by WST-8 assay. The series is classed as functional.
The next series has as its system A549. Briefly: Cytotoxicity against human A549 cells assessed as growth inhibition by WST-8 assay. Type of series: functional.
For another series, the system named is BXPC-3. Briefly: Antiproliferative activity against human BxPC3 cells after 12 to 48 hrs by CCK-8 assay. The series is classed as functional, cell-based. In outline:
(§1)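 Pancreatic cancer cells (PANC-1, BxPC-3) exposed to test compound at 0 (control), 5, 10, 20, 40, 60, 80 or 100 uM, with concentration levels differing between compounds. Proliferation followed over incubation time, with viable cell number (x1,000) plotted against hours to assess dose-dependent suppression.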

Another series relates to PANC-1. Kind of series: Antiproliferative activity against human PANC1 cells after 12 to 48 hrs by CCK-8 assay. The series is classed as functional, cell-based. In outline: as §1
A further series concerns MDA-MB-231. Kind of series: Cytotoxicity against human MDA-MB-231 cells assessed as growth inhibition by WST-8 assay. Type of series: functional.

Usually GI50 stands for the concentration at which growth is held to half of that of the control.

`CC(C)c1cc2c(cc1O)[C@@]1(C)CCCC(C)(C)[C@@H]1CC2O` (some centres not stated): the GI50 in series [1] is 70.5 µM; in series [2], 74.7 µM; in [3], 78.2 µM; in the series with HL-60, 75.2 µM; in the series on PC-3, 85.6 µM; with A549 it was 75.1 µM.

On to `CC(C)c1cc2c(cc1O)[C@@]1(C)CCCC(C)(C)[C@@H]1C[C@H]2CC1=CCC(O)(C(C)C)CC1` (some centres not stated), for which the inhibition result in the series on BXPC-3 and with PANC-1 was “Dose-dependent effect” throughout. Also, the GI50 in series [1] worked out at 58.4 µM; with MDA-MB-231, 75 µM; in series [2], 87.3 µM; in series [3], 60.4 µM; in the series with HL-60 it was 48.1 µM; with PC-3, 54.2 µM. Further, in the series on A549, the GI50 is 62.9 µM.

Regarding `CC(C)c1cc(C=O)c([C@@]2(C)CCCC(C)(C)[C@@H]2C=O)cc1O`, in the series with A549, the 50% growth inhibitory concentration (GI50) was found to be 93.8 µM.

In the case of `CO[C@H]1c2cc(C(C)C)c(O)c(O)c2[C@@]23CCCC(C)(C)[C@@H]2[C@@H]1OC3=O`, the GI50 with A549 turned out to be 86.5 µM.

For `CC(C)c1cc2ccc3c(c2cc1O)CCCC3(C)C`, the GI50 in [1] is 55.4 µM; in [2] it was 36.4 µM; in [3] it was 37.5 µM; in the series on HL-60 it was 50 µM; with PC-3 it was 43.6 µM; in the series on A549 it was 42.2 µM.

With `COc1cc2c(cc1C(C)C)C(=O)C(O)=C1C(C)(C)CCC[C@@]12C`, in the series with A549, the GI50 amounted to 21.2 µM.

Turning to `CC(C)c1cc2c(c(O)c1O)[C@@]1(C)CCCC(C)(C)C1=C(O)C2=O` [14-DEOXYCOLEON U], the GI50 in series [1] is 24.8 µM; in the series on MDA-MB-231 it was over 100 µM; in [2], 37.3 µM; in [3], 22.6 µM; in the series with HL-60, 13.3 µM; in the series on PC-3 it was 8.39 µM. Moreover, the GI50 in the series on A549 is 9.1 µM.

As to `CC(C)c1cc2c(c(O)c1O)[C@@]1(C)CCCC(C)(C)[C@@H]1CC2=O` [DEMETHYLCRYPTOJAPONOL], the GI50 in [1] was determined as 40.2 µM; in series [2], 45 µM; in [3], 43.1 µM; in the series with HL-60 it was 35.3 µM; with PC-3, 41 µM; with A549, 35 µM.

For the molecule `CC(C)c1cc2c(cc1O)[C@@]1(C)CCCC(C)(C)C1=CC2=O`, the GI50 was over 100 µM in series [2]; over 100 µM in [3]; 92.8 µM with HL-60; over 100 µM in the series on PC-3; 84.5 µM with A549.

Turning to `CC(C)c1cc2c(cc1O)[C@@]1(C)CCCC(C)(C)[C@@H]1CC2=O` [SUGIOL], the concentration for 50% growth inhibition (GI50) in series [1] was over 100 µM; in series [2], 36.1 µM; in [3], 87.9 µM; in the series with HL-60, 68.6 µM; with PC-3, over 100 µM; with A549, 79.8 µM.

For the molecule `CC(C)c1cc2c(cc1O)[C@@]1(C)CCCC(C)(C)C1=C(O)C2=O`, the inhibition entry in the series on BXPC-3 and in the series with PANC-1 was “Dose-dependent effect” in each case. The GI50 in series [1] came to 20 µM; in series [2], 25 µM; in series [3], 23.1 µM; in the series with HL-60, 11.5 µM; in the series with PC-3, 13.2 µM; with A549 it was 11.1 µM.

On to `CC(C)C1=C(O)C(=O)C2=C(CC[C@H]3C(C)(C)CCC[C@]23C)C1=O` [ROYLEANONE], for which the GI50 in series [1] amounted to 45.7 µM; in series [2], 51 µM; in series [3] it was 52.6 µM; with HL-60, 36.3 µM; in the series with PC-3, 27.1 µM; with A549 it was 30.1 µM.

`CC(C)c1cc2c(cc1O)[C@@]1(C)CCCC(C)(C)[C@@H]1C=C2`: the GI50 turned out to be 59.2 µM in [1]; 37.5 µM in series [2]; 46.7 µM in series [3]; 66.5 µM in the series on HL-60; 58.1 µM in the series on PC-3; 53.8 µM with A549.

Take `CC(C)C1=Cc2ccc3c(c2C(=O)C1=O)C(=O)CCC3(C)C`: the GI50 was determined as 20.4 µM in series [1]; 20.5 µM in series [2]; 32.1 µM in series [3]; 23.3 µM with HL-60; 19 µM with PC-3; 24.9 µM in the series with A549.

As to `CC(C)c1ccc2c3c(ccc2c1)C(C)(C)CCC3`, the GI50 (in [1]; in series [2]; in series [3]; in the series with HL-60; in the series with PC-3; in the series with A549) was over 100 µM each time.

Take `CC(C)C1=C(O)C(=O)C2=C(C=C[C@H]3C(C)(C)CCC[C@]23C)C1=O`: the GI50 stood at 40.2 µM in [1]; 41.7 µM in series [2]; 51.3 µM in series [3]; 30 µM with HL-60; 46.3 µM in the series on PC-3; 48 µM with A549.

With `CC(C)c1cc2c(cc1O)[C@@]1(C)CCCC(C)(C)[C@@H]1CC2` [FERRUGINOL], the GI50 was 40 µM in [1]; 21.1 µM in series [2]; 41.1 µM in series [3]; 27.3 µM with HL-60; 56.5 µM in the series with PC-3; 30.7 µM in the series with A549.
